Measurements collected from several papers.
Each line is one published result; the experiments were not run side by side.
Cell line: NCI-H1299
Observed: cell growth or viability

SMILES	technique	time	IC50 [µM]
C/C(=N\O)c1ccc(-c2ccc(O)c(C)c2)c(Cl)c1O	MTT	48 h	30.3
COc1cc2c(Nc3ccc(NC(=O)c4ccccc4)cc3)ncnc2cc1OCCCN1CCOCC1	MTS	48 h	1.1
COc1ccccc1/C=C/CNCC(O)COc1cccc2c1[nH]c1ccccc12 (centres unmarked)	CCK-8	72 h	16.3
COc1cc(Nc2nccc(-c3cnn4nc(OC)ccc34)n2)cc(C(F)(F)F)c1	ATP luminescence		0.26
COc1ccccc1/C=C/CNCC(O)COc1ccc2ncccc2c1 (centres unmarked)	CCK-8	72 h	> 100
C/C(=N\O)c1ccc(-c2ccc(O)c(Cl)c2)c(Cl)c1O	MTT	48 h	45.8
OCc1cn(Cc2ccc(Cl)cc2)c2ccccc12	SRB	72 h	≥ 13
O=c1[nH]cc(S(=O)(=O)Nc2cccc(-c3nnc(-c4cccc(Cl)c4)o3)c2)c(=O)[nH]1	MTT	24 h	27.6
COc1ccccc1/C=C/CNCC(O)COc1cccc2ncccc12 (centres unmarked)	CCK-8	72 h	36.6
CC(C)C[C@H](NC(=O)[C@H](Cc1ccccc1)NC(=O)c1cnccn1)B(O)O	ATP luminescence		0.0099
OCc1cn(Cc2cccc(Cl)c2)c2ccccc12	SRB	72 h	≥ 13
